Assay results reported in publication PMC11378895 (Asian Journal of Pharmaceutical Sciences, 2024).
Where no end group is shown, it is not given here.

Assays:
HK-2 cells = test: Cellular uptake by flow cytometry and confocal microscopy; format: cell-based, human; conditions: 10 µM, 1-h and 4-h incubation, flow cytometry, n = 3
Method in brief: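 HK-2 cells in DMEM with 10% FBS at 37 °C and 5% CO2, seeded at 3 × 10^5 cells per well. After adherence, they got medium with 10 µM Cy5-labelled test peptide or control peptide, some with TGF-β, for 1 h or 4 h. Flow cytometry quantified uptake (n = 3). For confocal imaging, the same treatment was followed by fixation and Hoechst 33342 nuclear stain.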

LRG1 = target: T1, LRG1 (Homo sapiens, UniProt P02750); test: LRG1 degradation in HK-2 cells; format: cell-based; conditions: various concentrations, Western blot (Fig. S9)
T1 sequence (P02750 36-347): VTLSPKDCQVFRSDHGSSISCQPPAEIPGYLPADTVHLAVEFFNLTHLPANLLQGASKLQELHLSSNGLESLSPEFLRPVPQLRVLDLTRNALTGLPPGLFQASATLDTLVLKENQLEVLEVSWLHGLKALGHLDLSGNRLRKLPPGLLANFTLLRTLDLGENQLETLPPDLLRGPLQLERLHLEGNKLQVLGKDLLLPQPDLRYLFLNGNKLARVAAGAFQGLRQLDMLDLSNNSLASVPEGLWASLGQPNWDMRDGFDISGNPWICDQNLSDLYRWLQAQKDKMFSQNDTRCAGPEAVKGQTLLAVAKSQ
Method in brief: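 HK-2 cells were seeded at 3 × 10^5 cells per well. After adherence, they were serum-starved 6 h, then treated with test compound at varying concentrations for 12 h. Harvested protein went to Western blot, with LRG1 normalised to GAPDH as internal control.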

Row | Compound | uptake by HK-2 cells compared with control peptide (HK-2 cells) | LRG1 degradation by the constituents (control degradation experiments) (LRG1)
1 | ET-Cy5: ET peptide labeled with cyanine dye Cy5 (ESYSAKHRIMLT; also: Cy5 label, position not given here) | markedly enhanced than MP-Cy5 | 
2 | Nc1cccc2c1CN(C1CCC(=O)NC1=O)C2=O (centres unmarked) [lenalidomide, Lenalidomide] |  | none of these treatments led to LRG1 degradation
